Screens (PubChem)
OX1R antag-1: blocks the human orexin 1 receptor. OX1R-expressing cells, FRET antagonist read-out. inhibition, % at 6.6 µM. hit rate 1.8% among 330,000. AID 485270; in the data active = inhibition mostly above about 38%, no sharp cut-off; inactive = mostly below about 40%;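 also: 0% = agonist challenge alone and 100% = reference antagonist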
NTR1 agonist: activates human neurotensin receptor 1; activation, % at 20 µM; NTR1-U2OS beta-arrestin-GFP spot imaging, agonist mode; hit rate 0.17% among 330,000;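 active = activation at or above 40% of the spot to cytoplasm intensity ratio, with at least 20 cells analyzed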;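 also: 0% = DMSO without peptide and 100% = 100 nM NTR1 peptide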
Target sequence (P30989 whole entry, looked up): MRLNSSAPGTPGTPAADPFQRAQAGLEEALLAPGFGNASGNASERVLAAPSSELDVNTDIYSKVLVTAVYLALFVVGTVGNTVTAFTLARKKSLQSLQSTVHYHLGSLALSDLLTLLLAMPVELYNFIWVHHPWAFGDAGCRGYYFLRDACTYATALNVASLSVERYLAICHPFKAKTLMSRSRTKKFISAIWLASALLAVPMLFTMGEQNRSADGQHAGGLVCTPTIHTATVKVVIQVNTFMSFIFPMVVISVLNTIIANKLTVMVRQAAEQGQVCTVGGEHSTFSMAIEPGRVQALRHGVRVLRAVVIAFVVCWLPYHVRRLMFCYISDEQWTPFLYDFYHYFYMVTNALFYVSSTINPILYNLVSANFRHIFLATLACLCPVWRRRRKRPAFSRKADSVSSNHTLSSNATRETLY
TAAR1 antagonist: antagonists of human TAAR1. Q96RJ0. CHO RD-HGA16 TAAR1, Fluo-8 calcium fluorescence, antagonist. inhibition, % at 3 µM. hit rate 1.5% among 360,000. AID 624466;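 active = inhibition above a per-plate cutoff, the mean inhibition of test compounds on that plate plus 3 SD, cut at about 49% in these data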;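 also: 0% = DMSO plus EC80 beta-PEA response and 100% = DMSO alone without agonist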
Target sequence (Q96RJ0 whole entry, looked up): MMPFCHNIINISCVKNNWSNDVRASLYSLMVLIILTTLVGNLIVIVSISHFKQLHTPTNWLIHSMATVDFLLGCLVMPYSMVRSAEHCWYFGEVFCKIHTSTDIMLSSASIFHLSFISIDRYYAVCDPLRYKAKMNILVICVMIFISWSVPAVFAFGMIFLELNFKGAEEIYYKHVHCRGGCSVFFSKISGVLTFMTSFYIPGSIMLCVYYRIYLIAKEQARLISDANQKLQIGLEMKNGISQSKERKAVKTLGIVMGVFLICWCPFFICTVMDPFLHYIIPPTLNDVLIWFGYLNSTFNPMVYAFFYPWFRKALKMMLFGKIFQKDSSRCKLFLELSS
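Assay system: RD-HGA16 CHO cells with stable hTAAR1 and Gα16 / Reagent: EC80 β-phenethylamine stimulus / Doses: 3 µM, single point / Timing: dye loading 75 min at 37 °C, then 30 min room temperature / Measured by: Fluo-8 intracellular calcium dye fluorescence, real-time kinetic reads / Controls: vehicle wells and EC80 agonist wells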
TAAR1 ag: human TAAR1 agonism | Q96RJ0 | AID 624467 | hit rate 0.99% among 360,000 | CHO RD-HGA16 TAAR1, Fluo-8 calcium fluorescence; vehicle wells 0%, saturating PEA agonist 100% | activation, % at 3 µM;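 active = activation above the mean activation of all test compounds in the run plus 3 SD, cut at about 38% in these data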
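System: CHO-derived RD-HGA16 cells with stable Gα16 and human TAAR1. Times: 17-24 h plating, Fluo-8 75 min 37 °C, 30 min RT. Measured by: calcium-sensitive Fluo-8 signal, excitation 470-495, emission 515-575 nm. Read-out basis: % activation relative to PEA EC100 response. Control set: DMSO and PEA EC100. Repeats: no replicates (n 1).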
OX1R antag-2: human HCRTR1 antagonism; O43613; CHO/OX1R cells, Fluo-8 calcium fluorescence, orexin A; inhibition, % at 5 µM; hit rate 0.43% among 330,000; AID 434989;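 active = inhibition above its plate's threshold, mean inhibition of all tested compounds on the plate plus 3 SD, cut at about 37% in these data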;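 also: 0% = orexin A challenge wells and 100% = SB-334867-A antagonist wells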
CHO parental Ca: signal in parental CHO cells, OX1R antagonist counter-screen | parental CHO-K1, ATP-induced calcium, Fluo-8 fluorescence | inhibition, % at 5.6 µM | hit rate 0.63% among 330,000 | AID 463079;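 active = inhibition above that plate's mean sample inhibition plus 3 SD, cut at about 26% in these data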;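 also: 0% = ATP-challenged DMSO wells and 100% = DMSO wells without ATP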
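Material – parental CHO cells · Reagent – ATP stimulus · Compound – single nominal dose of 5.6 µM per compound · Detection – Fluo-8 fluorescence · Read-out basis – percent inhibition of calcium signal · Controls – ATP-challenged DMSO wells low, unchallenged DMSO wells high · Repeats – no replicates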
nonsel antag count: counter-screen for TAAR1 antagonists: nonselective antagonists; shares compounds with TAAR1 antagonist; counterscreen cell line, calcium fluorescence, antagonist mode; inhibition, % at 3 µM; hit rate 77% among 2,400; in the data active = inhibition above about 22%;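 also: CHO-Ga16 host cells stimulated with ATP at an EC80 level; 0% = agonist EC80 plus vehicle and 100% = vehicle without agonist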
TAAR1 antag conf: confirmation of human TAAR1 antagonists. shares compounds with TAAR1 antagonist. TAAR1-expressing cells, fluorescence antagonist read-out. AID 651785. inhibition, % at 3 µM. hit rate 40% among 2,400; in the data active = inhibition above about 49%;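 also: CHO-Ga16 host cells challenged with agonist PEA near its EC80; 0% = agonist at EC80 plus vehicle and 100% = vehicle with no agonist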
Ga16 nonsel ag: counter-screen for TAAR1 antagonists: nonselective Ga16 agonists; AID 651953; shares compounds with TAAR1 antagonist; Ga16-expressing cells, calcium fluorescence, agonist counterscreen; activation, % at 3 µM; hit rate 18% among 2,400; in the data active = activation above about 12%;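 also: 0% = vehicle wells and 100% = saturating stimulus response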
TAAR1 ag counter: activates human TAAR1 in antagonist counter-screen | AID 651955 | shares compounds with TAAR1 antagonist | activation, % at 3 µM | hit rate 2% among 2,400 | hTAAR1 cell line, fluorescence activation, agonist mode; in the data active = activation above about 37%;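 also: CHO cells stably expressing TAAR1 with calcium dye readout; 0% = DMSO vehicle and 100% = full agonist response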
An asterisk follows results filed as active; nt = no result given. Compounds with a hit are over-represented: about 4% of the library has one in this group of screens.

SMILES	OX1R antag-1	NTR1 agonist	TAAR1 antagonist	TAAR1 ag	OX1R antag-2	CHO parental Ca	nonsel antag count	TAAR1 antag conf	Ga16 nonsel ag	TAAR1 ag counter
CCn1c(=O)n(CC)c2cc(N3CCCC3)c(NC(=O)c3ccccc3)cc21	32	7	-38	-3	-37	-25	nt	nt	nt	nt
Cn1c(=O)c(=O)n(C)c2cc([N+](=O)[O-])c(N3CCOCC3)cc21	36	-1	0	-1	0	-5	nt	nt	nt	nt
COc1cccc(OC)c1C(=O)NC(=S)N1CCN(c2ccc(C(F)(F)F)cc2[N+](=O)[O-])CC1	-5	1	81*	15	-15	-21	31*	51*	7	5
COC(=O)N(C)C[C@H]1OCc2cn(nn2)CCCC(=O)N([C@H](C)CO)C[C@@H]1C	nt	nt	-14	0	nt	nt	nt	nt	nt	nt
COc1ccc(N2CCN(C(=O)CC(C)S(=O)(=O)c3ccc4c(c3)NC(=O)CO4)CC2)cc1 (stereo unspecified)	-1	-1	37	16	-10	5	nt	nt	nt	nt
CC(C)C[C@H](NC(=O)c1nc[nH]c1C(=O)N1CCc2ccccc2C1)C(=O)OCc1ccccc1	30	16	34	10	-16	-14	nt	nt	nt	nt
Cc1sc2ncnc(N3CCC(C(=O)Nc4cc(Cl)ccc4Cl)CC3)c2c1C	36	12	63*	1	-34	-19	30*	42	3	0
Cc1nn2c(C)c(C(=O)Nc3ccccc3)cnc2c1-c1ccccc1	5	2	58*	14	-35	-10	25*	42	10	8
COC(=O)C1=C(C)N(Cc2ccccc2C(F)(F)F)C(=NCC2CC2)NC1c1ccc(C(F)(F)F)cc1 (stereo unspecified)	nt	nt	18	12	nt	nt	nt	nt	nt	nt
CCc1cccc(NS(=O)(=O)c2c(C)nc3sc(CC)nn3c2=O)c1	15	1	-5	3	-15	-13	nt	nt	nt	nt
O=C(Cc1ccc(Br)cc1)Nc1ccccc1Sc1ccccc1	13	4	58*	8	-16	-29	5	27	9	9
O=C(Nc1ccc(-c2nc3ccccc3[nH]2)cc1)c1ccccc1NS(=O)(=O)c1ccc(F)cc1	53*	10	78*	9	-15	-7	42*	46	6	-1
C[C@H](CO)N1C[C@H](C)[C@@H](CN(C)C(=O)Nc2ccc3c(c2)OCO3)Oc2c(NC(=O)Nc3ccc4c(c3)OCO4)cccc2C1=O	-1	1	69*	24	-10	-3	31*	53*	9	9
COc1ccc(OC)c(NC(=O)c2cccc(N3C(=O)C4C5CCC(C5)C4C3=O)c2)c1 (stereo unspecified)	17	1	29	7	5	-1	nt	nt	nt	nt
COc1ccccc1N1CCN(C(=O)CSc2ncnc3scc(-c4ccccc4)c23)CC1	30	3	56*	3	-26	-39	22*	33	5	10
O=C(COC(=O)c1ccccc1[N+](=O)[O-])c1ccc2c(c1)OCO2	14	3	3	5	-10	3	nt	nt	nt	nt
COc1cccc(/C=C(/C(=O)OCC(N)=O)c2ccccc2)c1	-1	2	105*	10	-8	-14	1	-2	2	5
Fc1ccc(-c2nc3ccc(Br)cn3c2Cc2ccccc2C(F)(F)F)cc1	nt	nt	-10	-1	nt	nt	nt	nt	nt	nt
NC(=O)c1ccc(NCCc2ccccc2)c([N+](=O)[O-])c1	37	0	-1	2	-30	0	nt	nt	nt	nt
C[C@@H]1CNC(=O)c2c(C(=O)N[C@@H](Cc3c[nH]c4ccccc34)C(=O)OC(C)(C)C)ncn21	nt	nt	58*	12	nt	nt	30*	43	9	12
C[C@H]1COc2cc(NCCCN3CCOCC3)ccc2S(=O)(=O)N1	nt	nt	5	1	nt	nt	nt	nt	nt	nt
O=C(Nc1ccc(NC(=S)NC(=O)c2ccccc2F)cc1)c1cccs1	32	0	52*	11	-30	0	20	28	9	10
COc1ccc(C(=O)NCC(=O)OCc2ccc([N+](=O)[O-])cc2)cc1	19	2	8	6	-19	-7	nt	nt	nt	nt
CCn1c2ccccc2c2cc(NC(=O)c3cccc([N+](=O)[O-])c3C)ccc21	26	2	8	-1	-6	-13	nt	nt	nt	nt
CCC(=O)NC(=S)Nc1ccc(NC(=O)c2ccc(Br)o2)cc1	13	2	0	-1	-26	0	nt	nt	nt	nt
SMILES	OX1R antag-1	NTR1 agonist	TAAR1 antagonist	TAAR1 ag	OX1R antag-2	CHO parental Ca	nonsel antag count	TAAR1 antag conf	Ga16 nonsel ag	TAAR1 ag counter
O=C1c2ccccc2C(=O)N1CCC#Cc1ccc2cc(CCCO)oc(=O)c2c1	8	-3	69*	19	44	3	61*	75*	24*	36
Cc1cccc(N2CCN(C(=O)c3cc(S(=O)(=O)N(C)C)ccc3N3CCCC3)CC2)c1C	19	4	-6	2	-24	-14	nt	nt	nt	nt
O=C(Nc1ccc(Cl)c(Cl)c1)c1ccccc1	33	-1	22	27	8	-7	nt	nt	nt	nt
O=C(O)c1c(Cl)cccc1Cl	3	2	-21	1	-6	-11	nt	nt	nt	nt
COC(=O)C1=CN(c2ccc3c(c2)OCO3)C(N)=C(C#N)C1c1ccccc1 (stereo unspecified)	nt	nt	-9	2	nt	nt	nt	nt	nt	nt
O=C(NC[C@H]1CCCO1)c1cccc2c1C(=O)c1ccc(-c3ccc(F)cc3OCc3ccccc3)cc1S2(=O)=O	16	1	69*	19	7	-4	37*	51*	8	8
Brc1ccc2nc(-c3ccc(CN4CCC(c5nc6ccccc6[nH]5)CC4)cc3)c(-c3ccccc3)nc2c1	nt	nt	86*	25	nt	nt	56*	68*	20*	37*
Cc1cc(C)cc(NC(=S)N2C3CCCC2CC(NC(=O)C2CC2)C3)c1 (stereo unspecified)	10	-1	-11	5	-6	-22	nt	nt	nt	nt
Cc1ccc(C)c(S(=O)(=O)N2CCCC2CNC(=O)C(=O)NCCc2ccccc2)c1 (stereo unspecified)	38*	0	69*	20	-3	-22	31*	47	11	35
